Bioassay records as filed in PubChem BioAssay.
Compounds with a hit are over-represented: about 3.8% of the library has one in this group of screens.
Beta2AR agonist – human beta-2 adrenergic receptor agonism by FAP. P07550. Am2.2-beta2AR cells, FAP receptor internalization, flow cytometry. response, % (concentration not given with the values). hit rate 0.43% among 340,000. AID 504454;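 active = response above a set limit, near 3 SD of response in nonfluorescent compounds, cut at about 42% in these data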
Target sequence (P07550 whole entry, looked up): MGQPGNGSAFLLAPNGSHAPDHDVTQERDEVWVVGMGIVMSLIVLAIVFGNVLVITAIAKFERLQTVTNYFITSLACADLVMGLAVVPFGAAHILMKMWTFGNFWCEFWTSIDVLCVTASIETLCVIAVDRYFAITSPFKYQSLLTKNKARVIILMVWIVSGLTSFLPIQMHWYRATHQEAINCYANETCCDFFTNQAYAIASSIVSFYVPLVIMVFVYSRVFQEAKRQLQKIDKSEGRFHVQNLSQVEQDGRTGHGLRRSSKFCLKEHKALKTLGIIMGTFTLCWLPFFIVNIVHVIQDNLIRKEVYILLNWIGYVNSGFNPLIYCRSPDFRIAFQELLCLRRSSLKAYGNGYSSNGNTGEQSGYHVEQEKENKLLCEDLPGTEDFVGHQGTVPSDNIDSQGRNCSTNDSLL
Exocytosis inh – blocks lytic granule exocytosis | inhibition, % at 10 µM | hit rate 0.66% among 360,000 | TALL-104 LAMP-1 surface exposure, flow cytometry; cells stimulated with thapsigargin and PMA;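 active = inhibition above about 55%, limit read from the data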
V-ATPase pHluor – regulators of yeast V-ATPase proton transport | S. cerevisiae, pHLuorin cytosolic pH fluorescence | response, % at 10 µM | hit rate 0.37% among 350,000 | AID 504577; in the data active = response mostly above about 7.3%, no sharp cut-off; inactive = mostly below about 5.4%; also: actives read high
T cell modulator – T cell immune modulators affecting CD8 T cell-vesicle binding | response (vesicle binding), % at 7 µM | 2C CD8+ T cell-vesicle binding, flow cytometry; stronger effect = lower value | hit rate 0.068% among 330,000;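 active = response, share of CD8 T cells binding vesicles, and their 90th percentile fluorescence all below set limits, cut at about 80% in these data, passing the limit was not always enough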;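 also: values below 100% mean blocked vesicle binding to the CD8+ T cells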
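Read-out – percent CD8+ FL2 mean versus row control · System – murine 2C transgenic CD8+ T lymphocytes · Times – 1.5 h cell–vesicle binding at 37 °C, then 20 min icy labelling · Control set – naked vesicles low, QL9 vesicles with vehicle high · Detection – cytometric PE anti-B7-1 and Alexa647 anti-CD8 signals after 1% paraformaldehyde fixation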
MPTP block – blocks calcium-induced mitochondrial swelling; isolated mouse mitochondria, Ca2+ swelling absorbance, 30 min; inhibition, % at 10 µM; hit rate 1.4% among 360,000;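 active = inhibition of 50% or more, scaled per plate between neutral and stimulator controls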;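 also: 0% = DMSO wells given calcium and 100% = 1 mM EGTA wells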
rCAG RNA binder – molecules binding r(CAG) RNA repeats. r(CAG) RNA repeat, TO-PRO-1 dye displacement fluorescence. inhibition, % at 3 µM. hit rate 1.3% among 370,000;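 active = inhibition above the plate cutoff, the mean of all test compounds on that plate plus 3 SD, cut at about 35% in these data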;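 also: 0% = DMSO alone and 100% = 100 µM mitoxantrone as full dye displacement; higher means more dye released from RNA so lower well fluorescence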
Rh123 counter – mitochondrial membrane potential, counter-screen; isolated mitochondria, Rhodamine 123 fluorescence; inhibition, % at 10 µM; hit rate 78% among 5,000; shares compounds with MPTP block; in the data active = inhibition above about 22%;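 also: 0% = DMSO vehicle and 100% = positive control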
MPTP abs DR – MPTP inhibition, dose response swelling confirmation. shares compounds with MPTP block. isolated mitochondria swelling, absorbance. IC50, µM. hit rate 58% among 780; in the data active = IC50 below about 20 µM
MPTP cs DR – counter-screen for mitochondrial permeability transition pore inhibitors, dose response; shares compounds with MPTP block; isolated mitochondria counterscreen, fluorescence read-out; IC50, µM; hit rate 49% among 780; in the data active = IC50 below about 80 µM
Starred values were filed as active, the others as inactive; i = inactive; / = not tested or not shown.

SMILES	Beta2AR agonist	Exocytosis inh	V-ATPase pHluor	T cell modulator	MPTP block	rCAG RNA binder	Rh123 counter	others
O=C1[C@@H](C2CCCCC2)[C@@H]2c3ccccc3C=NN2[C@@H]2c3ccccc3C=NN12	/	/	/	/	/	3	/
COc1ccc(C=C(C#N)C(=O)c2ccccc2)cc1	/	-5	/	/	0	7	/
N#Cc1ccc(OCc2c(-c3ccccc3)nnn2CC(=O)O)cc1	/	-1	/	/	0	3	/
CSc1ccccc1NC(=S)Nc1cccc(C(F)(F)F)c1	23	-5	-1	175	94*	-1	92*
COC(=O)[C@]12C[C@H](CC(=O)N3CCCC3)C(=O)N(CCc3ccc(OC)c(OC)c3)C1=C[C@H](COCc1ccccc1)O[C@@H]2C	/	/	/	/	/	1	/
COc1ccc2c(c1)[nH]c1c(N3CCN(Cc4ccc5c(c4)OCO5)CC3)ncnc12	18	3	0	240	88*	-1	91*
COc1ccc(S[C@]2(C(=O)N(C)C)CC(=O)N(c3ccc(C#N)cc3)[C@@H]2c2ccc(OC)cc2)cc1	/	/	/	/	/	3	/
CCCCn1c(NC(=O)c2ccccc2)c(C#N)c2nc3ccccc3nc21	-21	14	2	/	87*	15	80*
COc1cc(C2CC=C(C(=O)O)C(c3ccccc3F)N2S(=O)(=O)c2ccc(C)cc2)cc(OC)c1OC (configuration not stated)	/	/	/	/	/	24	/
Cc1ccc(-c2nc(CSc3nc4ccccc4c(=O)n3C)cs2)cc1	-8	0	4	76	100*	2	45*
Cc1cc(NC(=O)CSc2nc3[nH]c(=O)cc(O)c3s2)ccc1Br	-5	-1	-2	/	0	24	/
COc1ccccc1CC(=O)Nc1ccc([N+](=O)[O-])cc1O	1	1	1	490	54*	4	82*
COc1ccccc1NC(=O)OC1CCC12CCCCC2 (configuration not stated)	/	/	/	/	/	2	/
Cc1ccccc1N1CCN(S(=O)(=O)c2ccc3c(c2)n(C)c(=O)c(=O)n3C)CC1	/	/	/	/	/	7	/
O=S(=O)(N/N=C1/CC(c2ccccc2)Oc2ccccc21)c1ccc(Br)cc1 (configuration not stated)	5	-4	1	412	76*	33	85*
CCN(c1ccccc1)S(=O)(=O)c1cc(NC(=O)Nc2ccccc2C#N)ccc1Cl	-19	1	-1	0	96*	4	95*
COCc1nnc(NC(=O)c2ccc(S(=O)(=O)N3CCCc4ccccc43)cc2)o1	-1	-1	3	i	-2	25	/
O=C(O)c1ccc(NS(=O)(=O)c2ccc(Cl)c(C(=O)Nc3ccccc3)c2)cc1	-5	0	-1	168	0	3	/
O=C(NC(Nc1nc2ccc([N+](=O)[O-])cc2s1)(C(F)(F)F)C(F)(F)F)c1ccccc1Cl	13	7	-2	148	92*	21	92*
CC1CCCCC1N1CN=C(Nc2nc3ccccc3s2)NC1 (configuration not stated)	-4	4	-3	334	66*	2	-1	MPTP abs DR=>100;MPTP cs DR=>80
CCn1c(-c2ccco2)nc2ccccc21	3	-1	0	564	92*	1	2	MPTP abs DR=8.7*;MPTP cs DR=>80
Cc1ccc(N(CC(=O)NCCc2ccccc2)S(=O)(=O)c2c(C)noc2C)cc1	-4	-1	-4	714	0	-9	/
COC(=O)c1c(NC(=S)Nc2ccccc2Cl)sc(C)c1C	-3	-2	2	690	56*	/	70*
COc1ccc(NC(=O)/C(C#N)=C\c2ccc(Br)o2)cc1	-4	-3	-3	182	2	8	/
COC(=O)C1CCN(C(=O)CCn2nnc(-c3cccs3)n2)CC1	/	/	/	/	/	-3	/
COC(=O)[C@@H](C)NC(=O)C(Cc1ccc2c(c1)OCO2)NC(C)=O (some centres not stated)	/	/	/	/	/	3	/
CCCc1c(C(=O)Nc2ccc(F)cc2F)cnn1-c1ccccc1	-3	4	-3	512	2	-3	/
